Measurements from ChEMBL document CHEMBL1275253, “Human antimicrobial peptide LL-37 induces MefE/Mel-mediated macrolide resistance in Streptococcus pneumoniae” (2010).
≈ marks a conversion by molar mass, not a printed value.

What was measured:
Assay type in all cases: functional
Streptococcus pneumoniae [1] = assay: Antimicrobial activity against mega::aad9-positive Streptococcus pneumoniae XZ8004 by microdilution method
Method in brief: (§1)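 Broth microdilution adapted for cationic antimicrobial peptides. Cultures grown to OD600 0.4 without inducer. Bacteria at a final 2 × 10^5/ml in 5-fold-diluted TH medium with 0.5% yeast extract, added to serial dilutions of test agent. After 1 h at 37°C, samples plated on blood agar and incubated 16 h at 37°C with 5% CO2. MIC and MBC read. At least three independent experiments; one representative shown.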

Streptococcus pneumoniae [2] = assay: Antimicrobial activity against Streptococcus pneumoniae XZ7042 by Etest method
Streptococcus pneumoniae [3] = assay: Antimicrobial activity against mega::aad9-positive Streptococcus pneumoniae XZ8006 expressing PmefE-lacZ gene induced by pretreatment with 50 ug/ml of compound for 1 hr by microdilution method
Method in brief: (§2)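 Cultures grown to OD600 0.4, then split and pre-exposed 1 h to subinhibitory LL-37: 200 μg/ml for GA17457 and XZ7042, 50 for XZ8006 and XZ8009, 100 for XZ8004. Cells then at a final 2 × 10^5/ml in 5-fold-diluted TH with 0.5% yeast extract, added to serial dilutions. […] At least three independent experiments.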

Streptococcus pneumoniae [4] = assay: Antimicrobial activity against Streptococcus pneumoniae XZ7042 by microdilution method; method in brief: as §1
Streptococcus pneumoniae [5] = assay: Antimicrobial activity against mega::aad9-positive Streptococcus pneumoniae XZ8006 by Etest method
Streptococcus pneumoniae [6] = assay: Antimicrobial activity against mega::aad9-positive Streptococcus pneumoniae XZ8006 by microdilution method; method in brief: as §1
Streptococcus pneumoniae [7] = assay: Antimicrobial activity against mega::aad9-positive Streptococcus pneumoniae XZ8004 by Etest method
Streptococcus pneumoniae [8] = assay: Antimicrobial activity against wild-type Streptococcus pneumoniae GA17457 expressing PmefE-lacZ gene induced by pretreatment with 200 ug/ml of compound for 1 hr by microdilution method; method in brief: as §2
Streptococcus pneumoniae [9] = assay: Antimicrobial activity against mefE-mel::aph3-positive Streptococcus pneumoniae XZ8009 expressing PmefE-lacZ gene induced by pretreatment with 50 ug/ml of compound for 1 hr by microdilution method; method in brief: as §2
Streptococcus pneumoniae [10] = assay: Antimicrobial activity against mefE-mel::aph3-positive Streptococcus pneumoniae XZ8009 by microdilution method; method in brief: as §1
Streptococcus pneumoniae [11] = assay: Antimicrobial activity against Streptococcus pneumoniae XZ7042 expressing PmefE-lacZ gene induced by pretreatment with 200 ug/ml of compound for 1 hr by microdilution method; method in brief: as §2
Streptococcus pneumoniae [12] = assay: Antimicrobial activity against wild-type Streptococcus pneumoniae GA17457 expressing PmefE-lacZ gene induced by pretreatment with 1 ug/ml of erythromycin for 1 hr by microdilution method
Method in brief: (§3)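 Cultures grown to OD600 0.4, split and pre-exposed 1 h to 1 μg/ml erythromycin. Final 2 × 10^5 bacteria/ml in 5-fold-diluted TH with 0.5% yeast extract, added to serial dilutions. After 1 h at 37°C, plated on blood agar. […] At least three independent experiments; one representative shown.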

Streptococcus pneumoniae [13] = assay: Antimicrobial activity against wild-type Streptococcus pneumoniae GA17457 by microdilution method; method in brief: as §1
Streptococcus pneumoniae [14] = assay: Antimicrobial activity against mefE-mel::aph3-positive Streptococcus pneumoniae XZ8009 by Etest method
Streptococcus pneumoniae [15] = assay: Antimicrobial activity against Streptococcus pneumoniae XZ7042 expressing PmefE-lacZ gene induced by pretreatment with 1 ug/ml of erythromycin for 1 hr by microdilution method; method in brief: as §3
Streptococcus pneumoniae [16] = assay: Antimicrobial activity against mega::aad9-positive Streptococcus pneumoniae XZ8004 expressing PmefE-lacZ gene induced by pretreatment with 100 ug/ml of compound for 1 hr by microdilution method; method in brief: as §2
Streptococcus pneumoniae [17] = assay: Antimicrobial activity against wild-type Streptococcus pneumoniae GA17457 by Etest method
Streptococcus pneumoniae [18] = assay: Antimicrobial activity against mega::aad9-positive Streptococcus pneumoniae XZ8004 expressing PmefE-lacZ gene induced by pretreatment with 100 ug/ml of LL-37 peptide for 1 hr by microdilution method; method in brief: as §2
Streptococcus pneumoniae [19] = assay: Antimicrobial activity against Streptococcus pneumoniae XZ7042 expressing PmefE-lacZ gene induced by pretreatment with 200 ug/ml of LL-37 peptide for 1 hr by microdilution method; method in brief: as §2
Streptococcus pneumoniae [20] = assay: Antimicrobial activity against mega::aad9-positive Streptococcus pneumoniae XZ8006 expressing PmefE-lacZ gene induced by pretreatment with 50 ug/ml of LL-37 peptide for 1 hr by microdilution method; method in brief: as §2
Streptococcus pneumoniae [21] = assay: Antimicrobial activity against wild-type Streptococcus pneumoniae GA17457 expressing PmefE-lacZ gene induced by pretreatment with 1 ug/ml of compound for 1 hr by microdilution method; method in brief: as §3
Streptococcus pneumoniae [22] = assay: Antimicrobial activity against wild-type Streptococcus pneumoniae GA17457 expressing PmefE-lacZ gene induced by pretreatment with 200 ug/ml of LL-37 peptide for 1 hr by microdilution method; method in brief: as §2
Streptococcus pneumoniae [23] = assay: Antimicrobial activity against mefE-mel::aph3-positive Streptococcus pneumoniae XZ8009 expressing PmefE-lacZ gene induced by pretreatment with 50 ug/ml of LL-37 peptide for 1 hr by microdilution method; method in brief: as §2
Streptococcus pneumoniae [24] = assay: Antimicrobial activity against Streptococcus pneumoniae XZ7042 expressing PmefE-lacZ gene induced by pretreatment with 1 ug/ml of compound for 1 hr by microdilution method
Method in brief: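 Reporter: PmefE-lacZ integrated at bga in clinical isolate GA17457 (serotype 19A). Cultures grown to OD600 0.4, split, and grown 1 h with or without a subinhibitory 1 μg/ml inducer. […] Representative of ≥3 experiments.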

Work on `CC[C@H](C)[C@H](NC(=O)[C@H](CCCCN)NC(=O)[C@H](CCC(=O)O)NC(=O)[C@H](CCCCN)NC(=O)[C@H](CO)NC(=O)[C@H](CCCCN)NC(=O)[C@H](CCCNC(=N)N)NC(=O)[C@H](Cc1ccccc1)NC(=O)[C@H](Cc1ccccc1)NC(=O)[C@H](CC(=O)O)NC(=O)CNC(=O)[C@H](CC(C)C)NC(=O)[C@@H](N)CC(C)C)C(=O)NCC(=O)N[C@@H](CCCCN)C(=O)N[C@@H](CCC(=O)O)C(=O)N[C@@H](Cc1ccccc1)C(=O)N[C@@H](CCCCN)C(=O)N[C@@H](CCCNC(=N)N)C(=O)N[C@H](C(=O)N[C@H](C(=O)N[C@@H](CCC(N)=O)C(=O)N[C@@H](CCCNC(=N)N)C(=O)N[C@H](C(=O)N[C@@H](CCCCN)C(=O)N[C@@H](CC(=O)O)C(=O)N[C@@H](Cc1ccccc1)C(=O)N[C@@H](CC(C)C)C(=O)N[C@@H](CCCNC(=N)N)C(=O)N[C@@H](CC(N)=O)C(=O)N[C@@H](CC(C)C)C(=O)N[C@H](C(=O)N1CCC[C@H]1C(=O)N[C@@H](CCCNC(=N)N)C(=O)N[C@H](C(=O)N[C@@H](CCC(=O)O)C(=O)N[C@@H](CO)C(=O)O)[C@@H](C)O)C(C)C)[C@@H](C)CC)C(C)C)[C@@H](C)CC` [CATHELICIDIN] yielded an MBC (Streptococcus pneumoniae [1]) of 500 µg/mL (≈ 111 µM), an MIC (Streptococcus pneumoniae [1]) of 250 µg/mL (≈ 55.6 µM) and an MIC (Streptococcus pneumoniae [2]) of 12 µg/mL (≈ 2.67 µM). It also gave an MBC (Streptococcus pneumoniae [3]) of 250 µg/mL (≈ 55.6 µM), an MIC (Streptococcus pneumoniae [3]) of 125 µg/mL (≈ 27.8 µM) and an MBC (Streptococcus pneumoniae [4]) of 1000 µg/mL (≈ 223 µM). The MIC (Streptococcus pneumoniae [4]) was 500 µg/mL (≈ 111 µM), the MIC (Streptococcus pneumoniae [5]) was 0.125 µg/mL (≈ 0.0278 µM) and the MBC (Streptococcus pneumoniae [6]) was 250 µg/mL (≈ 55.6 µM). The MIC (Streptococcus pneumoniae [6]) was 125 µg/mL (≈ 27.8 µM), the MIC (Streptococcus pneumoniae [7]) was 0.125 µg/mL (≈ 0.0278 µM) and the MBC (Streptococcus pneumoniae [8]) was greater than 2000 µg/mL. The MIC (Streptococcus pneumoniae [8]) was 2000 µg/mL (≈ 445 µM), the MBC (Streptococcus pneumoniae [9]) was 250 µg/mL (≈ 55.6 µM) and the MIC (Streptococcus pneumoniae [9]) was 64 µg/mL (≈ 14.2 µM). The MBC (Streptococcus pneumoniae [10]) was 250 µg/mL (≈ 55.6 µM), the MIC (Streptococcus pneumoniae [10]) was 125 µg/mL (≈ 27.8 µM) and the MBC (Streptococcus pneumoniae [11]) was greater than 2000 µg/mL. For the same compound, the MIC (Streptococcus pneumoniae [11]) was 2000 µg/mL (≈ 445 µM), the MBC (Streptococcus pneumoniae [12]) was greater than 2000 µg/mL and the MIC (Streptococcus pneumoniae [12]) was 2000 µg/mL. The MBC (Streptococcus pneumoniae [13]) was 1000 µg/mL (≈ 223 µM), the MIC (Streptococcus pneumoniae [13]) was 500 µg/mL (≈ 111 µM) and the MIC (Streptococcus pneumoniae [14]) was 0.125 µg/mL (≈ 0.0278 µM). It also gave an MBC (Streptococcus pneumoniae [15]) greater than 2000 µg/mL, an MIC (Streptococcus pneumoniae [15]) of 2000 µg/mL and an MBC (Streptococcus pneumoniae [16]) of 250 µg/mL (≈ 55.6 µM). For the same compound, the MIC (Streptococcus pneumoniae [16]) was 125 µg/mL (≈ 27.8 µM) and the MIC (Streptococcus pneumoniae [17]) was 12 µg/mL (≈ 2.67 µM).

`CC[C@H]1OC(=O)[C@H](C)[C@@H](O[C@H]2C[C@@](C)(OC)[C@@H](O)[C@H](C)O2)[C@H](C)[C@@H](O[C@@H]2O[C@H](C)C[C@H](N(C)C)[C@H]2O)[C@](C)(O)C[C@@H](C)C(=O)[C@H](C)[C@@H](O)[C@]1(C)O` [ERYTHROMYCIN] was tested, and the MBC (Streptococcus pneumoniae [1]) was 4 µg/mL (≈ 5.45 µM), the MIC (Streptococcus pneumoniae [1]) was 0.25 µg/mL (≈ 0.341 µM) and the MBC (Streptococcus pneumoniae [18]) was 4 µg/mL (≈ 5.45 µM). The MIC (Streptococcus pneumoniae [18]) was 0.5 µg/mL (≈ 0.681 µM), the MBC (Streptococcus pneumoniae [19]) was 32 µg/mL (≈ 43.6 µM) and the MIC (Streptococcus pneumoniae [19]) was 16 µg/mL (≈ 21.8 µM). For the same compound, the MBC (Streptococcus pneumoniae [4]) was 8 µg/mL (≈ 10.9 µM), the MIC (Streptococcus pneumoniae [4]) was 1 µg/mL (≈ 1.36 µM) and the MBC (Streptococcus pneumoniae [6]) was 4 µg/mL (≈ 5.45 µM). It also gave an MIC (Streptococcus pneumoniae [6]) of 0.5 µg/mL (≈ 0.681 µM), an MBC (Streptococcus pneumoniae [20]) of 4 µg/mL (≈ 5.45 µM) and an MIC (Streptococcus pneumoniae [20]) of 0.5 µg/mL (≈ 0.681 µM). The MBC (Streptococcus pneumoniae [21]) was greater than 64 µg/mL, the MIC (Streptococcus pneumoniae [21]) was 8 µg/mL (≈ 10.9 µM) and the MBC (Streptococcus pneumoniae [22]) was 32 µg/mL (≈ 43.6 µM). The MIC (Streptococcus pneumoniae [22]) was 8 µg/mL (≈ 10.9 µM), the MBC (Streptococcus pneumoniae [10]) was 4 µg/mL (≈ 5.45 µM) and the MIC (Streptococcus pneumoniae [10]) was 0.5 µg/mL (≈ 0.681 µM). It also gave an MBC (Streptococcus pneumoniae [23]) of 2 µg/mL (≈ 2.73 µM), an MIC (Streptococcus pneumoniae [23]) of 0.125 µg/mL (≈ 0.17 µM) and an MBC (Streptococcus pneumoniae [13]) of 16 µg/mL (≈ 21.8 µM). It also gave an MIC (Streptococcus pneumoniae [13]) of 2 µg/mL (≈ 2.73 µM), an MBC (Streptococcus pneumoniae [24]) greater than 64 µg/mL and an MIC (Streptococcus pneumoniae [24]) of 4 µg/mL (≈ 5.45 µM).
